Compound activity (PubChem BioAssay)
SENP8 block-1 = inhibitors of human SENP8 protease. purified SENP8, Z-RLRGG-aminoluciferin cleavage, luminescence. inhibition, % at 10 µM. actives 1.2% (n = 330,000). AID 2540; in the data active means inhibition above about 50%
SENP8 block-2 = inhibitors of human SENP8 protease; actives 0.64% (n = 360,000); AID 602440; inhibition, % at 20 µM; recombinant SENP8, Nedd8 substrate fluorescence; in the data active means inhibition mostly above about 40%, no sharp cut-off; inactive means mostly below about 27%
SENP1 FRET inh = inhibitors of human SENP1 SUMO protease catalytic domain | recombinant SENP1 catalytic domain, CyPet-SUMO1-YPet FRET cleavage | Q9P0U3 | inhibition, % at 10 µM | AID 624204 | actives 0.21% (n = 360,000);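 active means inhibition at least 30% at 10 µM, raw YFP signal under a set limit, fluorescence ratio 0.5 to 1.5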;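 further: 0% = enzyme with DMSO and 100% = no enzyme wells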
Target sequence (Q9P0U3 419-644 limits assumed): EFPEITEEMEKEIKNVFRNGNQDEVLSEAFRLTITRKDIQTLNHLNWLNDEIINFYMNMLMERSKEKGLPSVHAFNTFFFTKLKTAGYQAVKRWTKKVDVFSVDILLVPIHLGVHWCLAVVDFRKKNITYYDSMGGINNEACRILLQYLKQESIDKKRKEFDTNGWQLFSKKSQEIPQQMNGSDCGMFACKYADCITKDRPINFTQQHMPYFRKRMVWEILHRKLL
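Test system: human SENP1 catalytic domain; medium: Tris pH 8 buffer plus EDTA, NaCl, BME, BSA, NP40, catalase; incubation: 50 min reaction at room temperature; technique: FRET, CFP and YFP emission; controls: no-enzyme low control and enzyme-plus-DMSO high control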
SENP7 block = blocks the human protease SENP7; Q9BQF6; AID 434973; recombinant SENP7, Z-RLRGG-aminoluciferin luminescence, 40 min; inhibition, % at 5 µM; actives 1.5% (n = 330,000);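 active means inhibition above about 50% at the single test dose, limit read from the data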;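 further: plate controls were DMSO with enzyme for no effect and no enzyme buffer wells for full effect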
SENP6 block = SENP6 protease inhibition; Recombinant SENP6 catalytic domain, aminoluciferin luminescence; inhibition, % at 10 µM; actives 1.8% (n = 330,000); Q9GZR1;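 active means inhibition above about 50% at the single tested dose, limit read from the data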;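 further: plate controls were DMSO wells with enzyme for no effect and DMSO wells lacking enzyme for full effect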
SENP8 inh conf = SENP8 (human) inhibition, single concentration confirmation | shares compounds with SENP8 block-2 | purified SENP8, Nedd8-AMC/pro-Nedd8 cleavage fluorescence, 30 min | inhibition, % at 25 µM | actives 15% (n = 1,400); in the data active means inhibition mostly above about 39%, no sharp cut-off; inactive means mostly below about 34%
* hit, by the source's call. Shown are actives, neighbours in structure and some others; about 2.5% of the full set was active somewhere.

`O=C(O)c1cccc(Br)c1` gave SENP8 block-2 42*, SENP1 FRET inh 1 and SENP8 inh conf 4.
O=C(C1CCC(=O)N1Cc1ccccc1Cl)N1CCN(c2cccc(Cl)c2)CC1 (centres undefined) was read as SENP8 block-1 -3, SENP8 block-2 40*, SENP1 FRET inh 0, SENP7 block -7, SENP6 block -25 and SENP8 inh conf 5.
COc1ccccc1Cc1c(-c2cccc(Cl)c2)nc2ccc(Cl)cn12 was read as SENP8 block-2 -166 and SENP1 FRET inh 15.
`CN(C)C=Nc1c(Br)cc(Br)c2nonc12` gave SENP8 block-1 23, SENP8 block-2 58*, SENP1 FRET inh 44, SENP7 block 12, SENP6 block 39 and SENP8 inh conf 45*.
`O=C1c2cccnc2-c2ncccc21` gave SENP8 block-1 -7, SENP8 block-2 40, SENP1 FRET inh -2, SENP7 block 2 and SENP6 block 9.
CN1CCN(S(=O)(=O)c2cccc(C(=O)N3CCN(c4ccccc4F)CC3)c2)CC1 was read as SENP8 block-1 10, SENP8 block-2 3, SENP1 FRET inh 2, SENP7 block -2 and SENP6 block -2.
Screening Cc1ccc(OCCNC(=O)Cc2ccc(F)cc2)cc1 returned SENP8 block-1 -3, SENP8 block-2 -1, SENP1 FRET inh 1, SENP7 block 3 and SENP6 block -42.
`O=C1c2cc(Br)ccc2OC2C=CC=CC12` (centres undefined) gave SENP8 block-2 -8, SENP1 FRET inh 1 and SENP7 block 36.
O=c1[nH]c(CN2CCCCC2)ccc1O was read as SENP8 block-2 68*, SENP1 FRET inh -9 and SENP8 inh conf 38*.
For COC(=O)CCCC1=CC2=CC(=O)C(C)(OC(=O)c3cccs3)C(=O)C2=CN1CCN1CCOCC1 (centres undefined) the results were SENP8 block-1 7, SENP8 block-2 51*, SENP1 FRET inh -72, SENP7 block 6, SENP6 block 19 and SENP8 inh conf 55*.
Screening CCOC(=O)CN1C(=O)C2(OCCCO2)c2cc(Br)ccc21 returned SENP8 block-1 3, SENP8 block-2 13, SENP1 FRET inh 2, SENP7 block -1 and SENP6 block 10.
For COc1ccc(CNC(=O)[C@H](C)N2C(=O)N3CCc4c([nH]c5ccccc45)[C@@]3(C)C2=O)cc1OC the results were SENP8 block-1 -2, SENP8 block-2 51*, SENP1 FRET inh 2, SENP7 block 4, SENP6 block -3 and SENP8 inh conf -5.
`CCCCS/C(N)=N/N=C/c1cc(C)ccc1O` gave SENP8 block-1 -9, SENP8 block-2 11, SENP1 FRET inh -1, SENP7 block -6 and SENP6 block -20.
`O=C(COc1ccc(Br)cc1CO)Nc1ccc(F)cc1` gave SENP8 block-1 -11, SENP8 block-2 41*, SENP1 FRET inh -2, SENP7 block -6, SENP6 block -16 and SENP8 inh conf 18.
For O=C(O)CC1c2ccccc2CCN1S(=O)(=O)c1cccs1 (centres undefined) the results were SENP8 block-1 -3, SENP8 block-2 43*, SENP1 FRET inh 2, SENP7 block -6, SENP6 block -16 and SENP8 inh conf -9.
`COc1c(/C=N/Nc2ccc([N+](=O)[O-])cc2[N+](=O)[O-])c(C)nn1-c1ccccc1` gave SENP8 block-1 1, SENP8 block-2 62*, SENP1 FRET inh 3, SENP7 block 7, SENP6 block 1 and SENP8 inh conf 24.
For C=Cn1ccnc1CC(O)c1ccc(OC)cc1 (centres undefined) the results were SENP8 block-1 -8, SENP8 block-2 44*, SENP1 FRET inh 0, SENP7 block 8, SENP6 block -17 and SENP8 inh conf -6.
